# Laboratory results published in BindingDB's records for doi:10.1021/jm000285q (Merck Research Laboratories, 2000).
# Biological target: Insulin receptor (Homo sapiens, UniProt P06213)
# Assay: Activation of human insulin receptor tyrosine kinase (IRTK)
# In short: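 CHO cells stably transfected with human insulin receptor, plated 150 000 cells/well for 24 h, serum-starved 2 h, then exposed to compound 20 min at 37 °C. Lysate IR captured on anti-IR antibody wells (16 h, 4 °C), kinase reaction 40 min at 25 °C, radioactivity on phosphocellulose filters. Activity as % of maximal response to 100 nM insulin.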
# Chain of Insulin receptor (P06213 28-758 limits assumed): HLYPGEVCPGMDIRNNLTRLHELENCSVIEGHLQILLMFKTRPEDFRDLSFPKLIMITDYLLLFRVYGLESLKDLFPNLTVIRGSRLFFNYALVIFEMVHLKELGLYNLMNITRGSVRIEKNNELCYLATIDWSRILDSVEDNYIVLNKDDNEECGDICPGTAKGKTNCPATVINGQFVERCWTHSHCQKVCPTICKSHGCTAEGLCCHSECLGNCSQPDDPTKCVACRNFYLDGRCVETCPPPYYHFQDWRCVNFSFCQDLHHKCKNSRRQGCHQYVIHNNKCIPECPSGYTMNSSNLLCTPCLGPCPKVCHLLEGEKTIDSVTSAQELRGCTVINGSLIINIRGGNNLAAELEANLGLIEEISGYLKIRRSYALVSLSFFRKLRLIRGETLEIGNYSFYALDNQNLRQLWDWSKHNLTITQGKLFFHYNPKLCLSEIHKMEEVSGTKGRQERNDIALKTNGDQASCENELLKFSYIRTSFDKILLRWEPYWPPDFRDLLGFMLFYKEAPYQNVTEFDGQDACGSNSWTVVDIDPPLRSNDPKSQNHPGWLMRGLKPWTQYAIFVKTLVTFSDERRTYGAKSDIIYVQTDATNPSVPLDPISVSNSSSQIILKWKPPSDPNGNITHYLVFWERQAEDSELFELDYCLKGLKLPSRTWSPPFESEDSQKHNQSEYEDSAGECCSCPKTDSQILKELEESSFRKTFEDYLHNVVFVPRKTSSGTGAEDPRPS
# Chain of Insulin receptor (P06213 763-1382 limits assumed): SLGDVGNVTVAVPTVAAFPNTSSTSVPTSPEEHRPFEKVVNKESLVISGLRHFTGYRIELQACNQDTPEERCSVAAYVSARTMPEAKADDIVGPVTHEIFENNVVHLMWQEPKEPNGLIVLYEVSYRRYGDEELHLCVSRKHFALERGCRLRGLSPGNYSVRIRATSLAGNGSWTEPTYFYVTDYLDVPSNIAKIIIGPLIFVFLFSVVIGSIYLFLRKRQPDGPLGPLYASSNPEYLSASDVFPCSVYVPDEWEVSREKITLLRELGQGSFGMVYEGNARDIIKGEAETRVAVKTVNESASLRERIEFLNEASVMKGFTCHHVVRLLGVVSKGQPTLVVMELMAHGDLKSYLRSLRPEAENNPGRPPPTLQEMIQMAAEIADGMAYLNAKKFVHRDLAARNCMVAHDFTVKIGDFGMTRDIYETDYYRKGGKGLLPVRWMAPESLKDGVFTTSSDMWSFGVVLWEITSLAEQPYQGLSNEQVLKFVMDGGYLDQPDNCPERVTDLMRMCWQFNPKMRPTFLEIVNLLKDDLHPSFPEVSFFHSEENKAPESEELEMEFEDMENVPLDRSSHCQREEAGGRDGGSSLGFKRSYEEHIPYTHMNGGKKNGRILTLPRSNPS
smiles,measurement,value
"Cn1cc(C2C(=O)C(=O)C(c3ccccc3)C(=O)C2=O)c2ccccc21 (configuration not stated) [2,5-Dihydroxy-3-(1-methyl-1H-indol-3-yl)-6-phenyl-[1,4]benzoquinone]",EC50,300 nM
"O=C1C(=O)C(c2c[nH]c3ccccc23)C(=O)C(=O)C1c1ccccc1 (configuration not stated) [2,5-Dihydroxy-3-(1H-indol-3-yl)-6-phenyl-[1,4]benzoquinone]",EC50,300 nM
